The list is not random: actives were taken first. Their share in the collection is about 0.7%.
proCasp3 act = activators of human procaspase-3 D3A mutant, primary screen, biochemical, absorbance, PC-3 D3A mutant, single concentration; Caspase-3 (Homo sapiens), P42574; 330,000 tested, 0.11% active; activation, % at 8.5 µM; recombinant procaspase-3 D3A, Ac-DEVD-pNA absorbance 405 nm;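 active means activation above the mean of all tested compounds plus 3 SD, cut at about 21% in these data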
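Assay system: Autoprocessing-dead procaspase-3 D3A mutant enzyme; also added: Ac-DEVD-pNA; doses: one concentration, 8.5 µM nominal, 0.8% DMSO; times: 1 h compound preincubation, 2 h substrate hydrolysis at 25 °C; technique: 405 nm absorbance of p-nitroaniline, reads at 0 and 120 min; measure: % activation between DMSO and enzyme-spiked controls; repeats: single replicate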
FXN GAA850 act = FXN promoter activators, primary screen, cell-based, luciferase luminescence, HEK293 lucGAA850; AID 540364, 2011; 360,000 tested, 0.56% active; activation, % at 6 µM; HEK293 lucGAA850 FXN promoter luciferase reporter, 24 h; percent of 10 µM SAHA response;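 active means activation above the average of all compounds screened plus 3 SD, cutoff fixed separately per campaign, cut at about 7.5% in these data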
proCasp7 act = procaspase-7 activators, primary screen, counter-screen for procaspase-3 activator project, biochemical, absorbance, HTS, human | Caspase-7 (Homo sapiens), P55210 | recombinant procaspase-7, Ac-DEVD-pNA absorbance 405 nm; D23A/D198A/D206A triple mutant, cannot self-cleave; scale: DMSO 0, 5 µM enzyme 100 | activation, % at 8.5 µM | 330,000 tested, 0.093% active | AID 463210, 2010;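 active means percent activation above the screen-wide mean plus 3 SD, cut at about 25% in these data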
Target sequence (P55210 whole entry D23A/D198A/D206A): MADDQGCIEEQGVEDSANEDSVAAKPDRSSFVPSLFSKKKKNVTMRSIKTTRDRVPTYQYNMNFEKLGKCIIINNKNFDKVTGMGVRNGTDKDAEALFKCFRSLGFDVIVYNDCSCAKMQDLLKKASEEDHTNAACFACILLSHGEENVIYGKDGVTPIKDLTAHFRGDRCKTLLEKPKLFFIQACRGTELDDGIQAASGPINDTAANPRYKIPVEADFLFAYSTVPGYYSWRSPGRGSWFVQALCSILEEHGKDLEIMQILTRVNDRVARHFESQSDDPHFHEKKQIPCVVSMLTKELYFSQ
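System: Procaspase-7 triple mutant (PC-7 D3A); measure: % activation from two-timepoint absorbance difference, scaled to controls; times: 1 h compound preincubation, 2 h substrate cleavage, 25 °C; also added: Ac-DEVD-pNA substrate, 400 µM as added; measured by: Epi-absorbance of released pNA at 405 nm, two timepoints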
GAA30 FXN cntr = GAA30 FXN promoter activators, confirmation, counter-screen for GAA850 frataxin promoter activator project, cell-based, luminescence, HEK293, lucGAA30, triplicate; activation, % at 6 µM; 1,900 tested, 66% active; HEK293 lucGAA30 FXN promoter luciferase, 24 h; DMSO = 0%, 5 µM ipriflavone = 100%; shares compounds with FXN GAA850 act;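 active means mean activation above the mean of solvent-only control wells plus 3 SD, cut at about 22% in these data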;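 further: counterscreen of GAA850 promoter hits where activity marks nonselective or luminescence artifacts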
FXN GAA850 conf = FXN GAA850 promoter activators in reporter cells, confirmation, cell-based, luminescence, HEK293 lucGAA850, triplicate | HEK293 lucGAA850 FXN promoter luciferase reporter, 24 h; 100% = activation by SAHA | 1,900 tested, 86% active | shares compounds with FXN GAA850 act | activation, % at 6 µM;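 active means mean activation above a set limit taken from the primary screen, cut at about 8% in these data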
Each line names hits and unclear results; the compound was inactive in the other large screens (follow-up assays come after a bar, where shown).

O=C(NCc1cccs1)c1cc(-c2cccs2)on1	none
CCOC(=O)C(CC)n1cnc2c(nnn2-c2ccc(F)cc2)c1=O (stereo unspecified)	FXN GAA850 act 19 | GAA30 FXN cntr inactive | FXN GAA850 conf inactive
Brc1ccc(/C=N/Nc2nncc(-c3ccccc3)n2)o1	none (no result: FXN GAA850 act)
CCC(C(=O)NC1CCCC1)n1nc(C)n2c(cc3occc32)c1=O (stereo unspecified)	none
Cc1ccc(C)c(N2CCN(C(=O)Cc3ccc(NC4=NC5CS(=O)(=O)CC5S4)cc3)CC2)c1 (stereo unspecified)	none
CC(=O)Oc1ccc(CN2C(=O)C(CCc3ccccc3)ON=C2c2cnccn2)cc1 (stereo unspecified)	none (no result: proCasp3 act, proCasp7 act)
O=C(Nc1ncnc2sc3c(c12)CCCCC3)c1ccco1	FXN GAA850 act 12 | GAA30 FXN cntr inactive | FXN GAA850 conf inactive
OC1CCN(C(c2ccc3ncccc3c2)c2nnnn2C2CCCCC2)CC1 (stereo unspecified)	FXN GAA850 act 7.8 | GAA30 FXN cntr inactive | FXN GAA850 conf inactive
Oc1csc(Cc2nc(-c3ccc4ccccc4c3)cs2)n1	FXN GAA850 act 10 | GAA30 FXN cntr 63 | FXN GAA850 conf 43
O=C(/C=C/c1ccccc1)NC(=O)c1ccccc1O	none
C=CCNC(=S)NNC(=O)Cn1c(-c2ccccc2)cc(=O)n2ncnc12	none
CCc1ccc2[nH]c3nc(N/N=C/c4ccc(O)cc4O)nnc3c2c1	none
O=[N+]([O-])c1ccccc1S(=O)(=O)Nc1ccc2c(c1)OCCO2	none (no result: proCasp3 act, proCasp7 act)
CCC(=O)N/C(N)=N/c1nc2ccccc2o1	FXN GAA850 act 7.8 | GAA30 FXN cntr 113 | FXN GAA850 conf 37
CCCCSc1nnc(-c2ccccc2N)c(=O)[nH]1	none
COc1cc(C(=S)N2CCCCC2)ccc1OCC(=O)Nc1ccc(F)cc1	none
O=C1CCCN1CCCNc1ncnc2c1cnn2-c1ccc(Cl)cc1	FXN GAA850 act 14.8 | GAA30 FXN cntr 75.7 | FXN GAA850 conf 32.8
COc1cccc2sc(Nc3nnc(-c4ccc(F)cc4)o3)nc12	none
O=c1[nH]c(=S)ccn1C1OC(CO)C(O)C1O (stereo unspecified)	none
Cc1cc(OCc2nnc(SC(C)C(=O)O)n2Cc2ccccc2)ccc1Cl (stereo unspecified)	none (no result: proCasp3 act, proCasp7 act)
COc1ccc(Cn2nnnc2CN(Cc2cc3cccc(C)c3[nH]c2=O)C2CCCC2)cc1	FXN GAA850 act 7.8 | GAA30 FXN cntr inactive | FXN GAA850 conf inactive
COc1ccc(NC(=O)Cn2nc(C(=O)O)c3ccccc3c2=O)cc1Cl	none
N=c1c(S(=O)(=O)c2ccccc2)cc2c(=O)n3ccccc3nc2n1Cc1ccco1	none
COc1ccc(-c2cnnc(N/N=C/c3ccc(O)cc3)n2)cc1	FXN GAA850 act 7.6 | GAA30 FXN cntr 67.6 | FXN GAA850 conf 36.0
Cc1cc(C)c(CN2CCC(N3CCC(C(=O)NCC4CCCO4)CC3)CC2)cc1C (stereo unspecified)	none
Cc1cccc(C(=O)Nc2cccc(C(=O)N/N=C/c3ccncc3)c2)c1	none
O=C(Oc1ccccc1/C=C\C(=O)c1cc2ccccc2o1)c1ccccc1	FXN GAA850 act 8.7 | GAA30 FXN cntr 110.8 | FXN GAA850 conf 42.7
O=C(N/N=C\c1ccc[nH]1)C1COc2ccccc2O1 (stereo unspecified)	none
COc1ccc(S(=O)(=O)N2CCOCC2)cc1NC(=O)Cc1sc(C)nc1-c1ccc(F)cc1	none

Bioassay records: PubChem BioAssay, The Scripps Research Institute Molecular Screening Center
